# Where two headings read alike, the source gives them in different places.
# Assays:
# [1] = test system: DhhCre;Nf1fl/fl model of neurofibromatosis type 1–related neurofibromas; details: cited from earlier work
# [2] = format: in vivo
# [3] = test system: neurofibromatosis type 1–related plexiform neurofibromas; assay: Response evaluation by volumetric MRI analysis of plexiform neurofibroma volume; format: in vivo, human
# [4] = test system: plexiform neurofibroma–related complications; assay: Anecdotal report of amelioration of complications of plexiform neurofibroma; format: in vivo, human
# [5] = Plasma pharmacokinetics of selumetinib in patients during cycle 1; format: in vivo, human
# Procedure, shortened: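 Pediatric patients who consented received oral test compound capsules every 12 h, continuously in 28-day cycles, at 20, 25 or 30 mg per square meter (nomogram by body-surface area). Plasma was sampled in cycle 1 on day 1 before dosing and 0.5, 1, 2, 3, 5, 8, 10–12, 24 and 30–36 h after, and on day 27 before dosing. Parent and N-desmethyl metabolite were assayed; noncompartmental PK analysis.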
# [6] = test system: phosphorylated extracellular signal-regulated kinase (ERK); assay: Pharmacodynamics in mouse tumor samples; details: in vivo
# [7] = children with low-grade gliomas; cited from earlier work
# plexiform neurofibromas = details: 4 of 83 patients; phase 2 trial; cited from earlier work
# [8] = 20-mg group, 7 patients with condition at baseline
# [9] = 25-mg group, 3 patients with condition at baseline
# [10] = 30-mg group, 3 patients with condition at baseline
compound,measurement,setting,value
O=C(NOC[C@H](O)CO)c1ccc(F)c(F)c1Nc1ccc(I)cc1F [PD0325901],Effect on neurofibroma volume,[1],tumor shrinkage in the majority of mice
Cn1cnc2c(F)c(Nc3ccc(Br)cc3Cl)c(C(=O)NOCCO)cc21 [selumetinib],Tolerability of 30 mg per square meter relative to maximum tolerated dose,[2]; 30 mg per square meter twice daily,exceeded the maximum tolerated dose
same,Maximum tolerated dose,"[2]; children, oral, every 12 hours, continuous dosing in 28-day cycles, approximately 60% of the recommended adult dose",25 mg per square meter
same,Dose-limiting toxic effect: cellulitis,"[2]; human, in vivo",Grade 3 (2 patients)
same,Dose-limiting toxic effect: decreased left ventricular ejection fraction,"[2]; human, in vivo",Grade 3 (1 patient)
same,Dose-limiting toxic effect: rash,"[2]; human, in vivo",Grade 3 (1 patient)
same,Dose-limiting toxic effect: urticaria,"[2]; human, in vivo",Grade 3 (1 patient)
same,Dose-limiting toxic effects in later cycles: cellulitis,"[2]; human, in vivo",1 patient
same,Dose-limiting toxic effects in later cycles: creatine kinase elevation,"[2]; human, in vivo",4 patients
same,Dose-limiting toxic effects in later cycles: oral mucositis,"[2]; human, in vivo",3 patients
same,Left ventricular ejection fraction after decrease,"[2]; human, in vivo",50%
same,Serial ophthalmologic examinations,"[2]; human, in vivo","no abnormalities, with the exception of a grade 1 asymptomatic cataract at cycle 16 in 1 patient"
same,Severity of most selumetinib-related adverse events,"[2]; human, in vivo",mild (grade 1)
same,Treatment stopped because of dose-limiting toxic effects,"[2]; human, in vivo",1
same,Effect on height or weight,[2]; in vivo,No measurable effect
same,Reversibility of dose-limiting toxic effects,[2]; in vivo,reversible
same,"Partial response, documented progressive disease at enrollment",[3]; 5 of 9 patients,56%
same,"Partial response, no previous volumetric data available at enrollment",[3]; 6 of 7 patients,86%
same,Median time free of progression,"[3]; 9 patients with confirmed tumor growth before enrollment, range, 23 to 46",26 cycles
same,Confirmed partial response,"[3]; 17 of the 24 patients, tumor volume decrease from baseline ≥20%",71%
same,Median best response (range),[3]; 20-mg group (N = 12),−31 (−6 to −47) % volume change from baseline
same,Median time to best response (range),[3]; 20-mg group (N = 12),22 (5 to 42) mo
same,Partial response,"[3]; 20-mg group (N = 12), tumor volume decrease from baseline ≥20% for at least 4 weeks",9 (75) no. (%)
same,"No. with response, insufficient information on progression status at entry","[3]; 20-mg group, of 4 patients",3
same,"No. with response, nonprogressive disease at trial entry","[3]; 20-mg group, of 4 patients",4
same,"No. with response, progressive disease at trial entry","[3]; 20-mg group, of 4 patients",2
same,Median best response (range),[3]; 25-mg group (N = 6),−34 (−16 to −44) % volume change from baseline
same,Median time to best response (range),[3]; 25-mg group (N = 6),18 (9 to 22) mo
same,Partial response,"[3]; 25-mg group (N = 6), tumor volume decrease ≥20%",5 (83) no. (%)
same,"No. with response, insufficient information on progression status at entry","[3]; 25-mg group, of 2 patients",2
same,"No. with response, progressive disease at trial entry","[3]; 25-mg group, of 4 patients",3
same,Median best response (range),[3]; 30-mg group (N = 6),−19 (−13 to −34) % volume change from baseline
same,Median time to best response (range),[3]; 30-mg group (N = 6),8 (5 to 24) mo
same,Partial response,"[3]; 30-mg group (N = 6), tumor volume decrease ≥20%",3 (50) no. (%)
same,"No. with response, insufficient information on progression status at entry","[3]; 30-mg group, of 1 patient",1
same,"No. with response, progressive disease at trial entry","[3]; 30-mg group, of 1 patient",0
same,"No. with response, nonprogressive disease at trial entry","[3]; 30-mg group, of 4 patients",2
same,Tumor volume reduction since reinitiation at a reduced dose,[3]; Patient 7 (30-mg group),25%
same,Increase in plexiform neurofibroma volume from baseline after drug interruption,"[3]; Patient 7 (30-mg group), when selumetinib was restarted",9.6%
same,Median change from baseline in plexiform neurofibroma volume (best response),[3]; all 24 patients,−31%
same,Range of change from baseline in plexiform neurofibroma volume (best response),[3]; all 24 patients,−5.8 to −47%
same,Median time to maximum response,"[3]; all patients, range, 5 to 42",20 cycles
same,"Partial response, tumors assessed as stable at enrollment",[3]; in vivo,2 of 2
same,Patients with partial response who maintain their response status to date,[3]; in vivo,15 of the 17
same,Median duration of partial response,"[3]; range, 6 to 42",23 cycles
same,Disease progression (tumor volume increase from baseline of ≥20%),[3]; to date,No patients have had disease progression
same,Motor dysfunction: no. of patients with improvement,"[4]; 20-mg group, 3 patients with condition at baseline",2
same,Disfigurement: no. of patients with improvement,[4]; [8],2
same,Pain: no. of patients with improvement,[4]; [8],4
same,Motor dysfunction: no. of patients with improvement,[4]; [9],3
same,Pain: no. of patients with improvement,[4]; [9],3
same,Disfigurement: no. of patients with improvement,"[4]; 25-mg group, 6 patients with condition at baseline",3
same,Motor dysfunction: no. of patients with improvement,[4]; [10],0
same,Pain: no. of patients with improvement,[4]; [10],1
same,Disfigurement: no. of patients with improvement,"[4]; 30-mg group, 5 patients with condition at baseline",0
same,Drug exposure with increasing dose,[5]; 20 to 30 mg per square meter,less than dose-proportional
same,Selumetinib plasma concentrations versus N-desmethyl metabolite,[5]; plasma,exceeded those of the N-desmethyl metabolite at all time points
same,Absorption,"[5]; plasma, cycle 1, 18 patients",absorbed rapidly
same,Phosphorylated ERK in mouse tumor samples,[6],transient decrease
same,Maximum tolerated dose,[7],25 mg per square meter
pegylated interferon alfa-2b,Patients with tumor volume decrease from baseline of at least 20%,plexiform neurofibromas,5%
